Bioassay records deposited in PubChem BioAssay by several laboratories.
An excerpt weighted towards active compounds, which were near 2.1% of everything screened.
E coli RNAP: inhibitors of Escherichia coli RNA polymerase. inhibition, %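 (tested at 10 µM)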. P0A8V2. E. coli RNA polymerase, fluorescence transcription assay. 62,000 compounds, 0.2% hits; in the data active = inhibition above about 20%;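 also: 0% = enzyme without compound and 100% = no enzyme blank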
SF1 activator: activates the human nuclear receptor SF-1; 65,000 compounds, 1.9% hits; Q13285; activation, % at 10 µM; CHO-K1 Gal4-SF-1 LBD luciferase reporter; % increase over DMSO SF-1-specific signal;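 active = activation above the mean activation of all tested compounds plus 3 SD, cut at about 50% in these data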
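Assay system: CHO-K1 cells co-transfected with Gal4 DBD–human SF-1 LBD, 5xGal4 luciferase reporter / Input: 4,000 cells per well / Incubation: 20 h compound exposure at 37 °C after 1 h cell settling / Detection: SteadyLite luciferase luminescence / Control set: DMSO negative control and −SF1 background wells / Replication: one test per compound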
TNAP act DEA: activates human TNAP at intermediate phosphate acceptor concentration | 64,000 tested, under 10 active | activation factor at 20 µM | P05186 | purified TNAP, CDP-star luminescence, 100 mM DEA, 30 min; stronger effect = higher value; scale: 0 levamisole-inhibited, 1 vehicle-only enzyme | AID 813;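 active = activation factor of at least 2 at 20 µM, relative to controls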
MT1-MMP txn act: MT1-MMP promoter transcription activation | HT1080 MT1-MMP promoter luciferase reporter, luminescence, overnight; stronger effect = higher value | activation factor at 10 µM | 86,000 compounds, 0.16% hits | AID 750;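 active = activation factor of at least 2 for MT1-MMP transcription at 10 µM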
RORA act: activators of human nuclear receptor RORA; activation, % at 10 µM; 65,000 compounds, 1.5% hits; AID 560; CHO-K1 Gal4-RORA LBD luciferase reporter, luminescence; percent increase over mock-subtracted basal signal;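 active = activation above the mean of all tested compounds plus 3 SD, cut at about 49% in these data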;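 also: 0% = DMSO-treated RORA cells and 100% = added signal equal to DMSO minus mock-transfected cells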
Target sequence (P35398 whole entry, looked up, the tested form may be a part): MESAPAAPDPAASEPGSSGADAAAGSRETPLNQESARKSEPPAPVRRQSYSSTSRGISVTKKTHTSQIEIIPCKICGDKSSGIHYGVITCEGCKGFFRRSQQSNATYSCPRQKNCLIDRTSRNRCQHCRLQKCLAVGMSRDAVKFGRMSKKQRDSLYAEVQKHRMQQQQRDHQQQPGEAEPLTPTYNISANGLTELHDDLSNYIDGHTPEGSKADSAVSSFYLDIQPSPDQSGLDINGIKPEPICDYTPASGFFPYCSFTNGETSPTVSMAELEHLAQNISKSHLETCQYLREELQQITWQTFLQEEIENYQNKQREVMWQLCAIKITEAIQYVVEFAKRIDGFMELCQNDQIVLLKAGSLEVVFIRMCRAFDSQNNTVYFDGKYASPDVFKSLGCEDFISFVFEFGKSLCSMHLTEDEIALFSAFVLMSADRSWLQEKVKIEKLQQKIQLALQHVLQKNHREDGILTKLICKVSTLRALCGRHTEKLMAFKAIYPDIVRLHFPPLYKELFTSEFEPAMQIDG
Numbers without * were called inactive; · = not tested or not shown.

SMILES | E coli RNAP | SF1 activator | TNAP act DEA | MT1-MMP txn act | RORA act
CCOC(=O)C1=C(COc2ccccc2)NC(=O)NC1c1ccc(C#N)cc1 (stereo unspecified) | · | · | · | 1.1 | ·
C/C=C(\CS(=O)(=O)c1ccccc1)S(=O)(=O)c1ccccc1 | 4 | -15 | 0.9 | 1.1 | -32
N#Cc1nc(COc2ccccc2Cl)oc1N1CCCCCC1 | 7 | -18 | 0.8 | 1.1 | 17
CCOc1ccc(CCNS(=O)(=O)c2cnc[nH]2)cc1OCC | -3 | 9 | 0.8 | 1 | -11
O=C(O)/C=C/c1ccc(O)c(O)c1 | 21* | -2 | 0.9 | 1 | -18
CCCC(=O)Nc1ccc(NC(=O)c2cccc(OC)c2)nc1 | 2 | 60* | 0.9 | 1.5 | 44
Cc1c(C)c2c(C)[nH]nc2oc1=O | 5 | 16 | 0.9 | 2.3* | -5
O=C(NCc1ccc(F)cc1)c1cc2n(n1)C(C(F)(F)F)CC(C1CC1)N2 (stereo unspecified) | -2 | 48 | 1 | 1 | 64*
CCOC(=O)C(CC)n1cnc2c(cnn2-c2ccc(Cl)cc2)c1=O (stereo unspecified) | 7 | 18 | 1 | 1.2 | 12
Cc1cc(C(=O)NC2=NCCS2)cs1 | 7 | 53* | 0.9 | 0.9 | 43
COc1cc(NC(=O)c2cc3nc(C)cc(C)n3n2)c(OC)cc1Cl | 7 | 58* | 0.9 | 1.1 | 86*
Cc1cccc2cc(CN(Cc3cccs3)C3(c4nnnn4C4CCCC4)CCCC3)c(=O)[nH]c12 | 2 | -11 | 0.9 | 1.1 | -29
Cc1ccc(Cl)cc1NC(=O)COC(=O)C12CC3CC(CC(C3)C1)C2 | · | · | · | 1.1 | ·
Cc1nc2cc(NCc3nc4ccccc4n3Cc3ccccc3)ccc2n1C | 5 | 23 | 1 | 1.1 | 50*
COc1ccc2nc(NC(C)=O)sc2c1 | · | · | · | 1.8 | ·
CCOC(=O)c1ccccc1NC1c2ccccc2C(=O)N1c1ccc(C)cn1 (stereo unspecified) | 7 | 62* | 0.9 | · | 22
Cn1c(NCc2ccccc2O)nc2ccccc21 | 4 | 49 | 1.1 | 1.2 | 27
c1csc(-c2nc3nc4ccccc4nc3n2Cc2ccc3c(c2)OCO3)c1 | 6 | 63* | 0.9 | 1.5 | 43
O=c1nc(C(F)(F)F)nc2ccccn12 | 9 | -6 | 0.9 | 1.1 | 1
Cc1ccc(O)c(-c2cc(-c3cccc(F)c3)n[nH]2)c1 | · | · | · | 2.1* | ·
Cc1c(/C=C/C(=O)c2ccc(Cl)s2)cnn1C | · | · | · | 2.4* | ·
CCN(CC)c1ccc(NC(=O)c2ccccc2F)cc1 | 8 | 74* | 0.9 | 0.6 | 70*
CCCC[C@@H]1C[C@H]1C(NC(=O)c1ccccc1)c1ccc(C(F)(F)F)cc1 (stereo partly specified) | · | · | · | 1.2 | ·
CCOC(=O)c1ccc(NC(=O)C2CCN(S(=O)(=O)CC)CC2)cc1 | 4 | 0 | 1 | 1.1 | 0
CCCc1cc(C(=O)Nc2ccccc2SC)no1 | 3 | 56* | 0.8 | 1.5 | 1
SMILES | E coli RNAP | SF1 activator | TNAP act DEA | MT1-MMP txn act | RORA act
CC(Cc1ccccc1)C(=O)NCCc1c[nH]c2ccccc12 (stereo unspecified) | · | · | · | 1.1 | ·
O=C(Nc1ncnc2c1ncn2C1OC(COC(=O)c2ccccc2)C(F)C1O)c1ccccc1 (stereo unspecified) | -3 | -5 | 0.9 | 1.2 | -8
COc1cccc(C(=O)Nc2ccc(NC(C)=O)cn2)c1 | 4 | 35 | 0.8 | 1.4 | 16
Cc1cccc(NCc2nc3ccccc3n2C)c1 | · | · | · | 1.6 | ·
C=CCn1c(=O)c(C(=O)Nc2nnc(C)s2)c(O)c2ccccc21 | 4 | 6 | 1 | 1.1 | 0
CCN1CCN(Cc2ccc(OCc3ccccc3)cc2)CC1 | 3 | 57* | 0.9 | 1 | 47
C[C@H](NC(=O)[C@@H]1C[C@H]1[C@@H](NC(=O)OCc1ccccc1)c1ccccc1)c1ccccc1 | · | · | · | 1.1 | ·
Cc1cc(C)n(CCc2nc3c4ccccc4n(CC(=O)Nc4ccc(Cl)cc4F)c(=O)n3n2)n1 | 7 | -8 | 1.1 | 1 | -5
Nc1nonc1-c1nc2ccccc2[nH]1 | 7 | 22 | 0.9 | 1.1 | 32
Cc1cc(OCCN2CCOCC2)nc2ccccc12 | 30* | -3 | 0.9 | 1.1 | -10
Brc1ccc(-c2nnc(-c3ccco3)o2)cc1 | 5 | 22 | 0.9 | 1.4 | 29
COC(=O)N1C2(C=CC1(C)C(=O)NCc1ccc(N(C)C)cc1)CCCCC2 (stereo unspecified) | · | · | · | 1 | ·
Cn1nnnc1SCC(=O)Nc1ccccc1N1CCOCC1 | 7 | -14 | 1 | 1 | 16
Cc1ccc(-c2cc(N)n(-c3ccccc3)n2)cc1 | · | · | · | 1.5 | ·
CCCN1C(=O)/C(=C2\SC(N3CCCCC3)=NC2=O)c2ccccc21 | 5 | 81* | 0.8 | 1.6 | 65*
COc1cccc(C2/C(=C(/O)c3ccncc3)C(=O)C(=O)N2CCCN2CCOCC2)c1OC (stereo unspecified) | 11 | 0 | 0.9 | 1.1 | 0
O=C(NC1=NCCS1)Nc1ccccc1 | 2 | 86* | 0.9 | 1.2 | 44
CCCC(=O)Nc1ccc(NC(=O)c2ccccc2OC)cn1 | 5 | 0 | 1 | 1.2 | -16
Cc1cc(OCC(=O)N2CCCC2)ccc1Cl | 3 | 51* | 1 | 1.3 | 18
O=C(OCc1nc2ccccc2s1)c1cnccn1 | 6 | 54* | 0.9 | 1.7 | 53*
CCOc1cc(-c2c(C#N)c(=O)[nH]c3c2c(C)nn3-c2ccc(F)cc2)ccc1O | 0 | -15 | 0.9 | 1.1 | -29
O=C1NC(c2ccncc2)Nc2ccccc21 (stereo unspecified) | · | -13 | 1 | 1.1 | -29
O=c1[nH]c2ccccc2c2nc3ccccn3c12 | 3 | 65* | 1 | 1.7 | 11
Cc1ccc2nc(CCc3nc4ccc(C)cc4o3)oc2c1 | 6 | -3 | 0.9 | 1 | -1
Cc1cc(Nc2ccccc2C(=O)O)nc2nc3ccccc3c(=O)n12 | 7 | -6 | 0.9 | 1.4 | -1
SMILES | E coli RNAP | SF1 activator | TNAP act DEA | MT1-MMP txn act | RORA act
Clc1ccccc1OCc1nnc(-c2ccccc2Br)o1 | 8 | 94* | 0.9 | 1.6 | 83*
CC(=O)c1cc2c(=O)c3cc(C)ccc3oc2nc1C | 5 | 38 | 0.9 | 1.2 | 58*
Cc1occc1C(=O)N/N=C/c1cnn(C)c1C | · | · | · | 1.6 | ·
Cn1c(NCc2ccccc2Cl)nc2ccccc21 | 4 | 46 | 0.9 | 1.2 | 50*
C=CCn1c(-c2ccccc2)c[nH]c1=S | 14 | 53* | 1.2 | 1.6 | 6
Cc1ccc2nc(SCC(=O)N3CCCC3)[nH]c2c1 | 5 | 53* | 1 | 0.9 | 74*
COc1ccc(-c2cc(-c3ccccc3O)[nH]n2)cc1OC | · | 23 | 1 | 1.2 | -9
O=C(CSc1nnnn1-c1ccccc1)NC(=O)Nc1ccc2c(c1)OCCO2 | 2 | 72* | 0.8 | 1.6 | 52*
CCN(CC)c1ccc(NC(=O)C2CC3CCC2C3)cc1 (stereo unspecified) | 7 | 50 | 0.9 | 1.7 | 55*
Cc1ccc(-c2cc(-c3cccc(F)c3)n[nH]2)c(O)c1 | 9 | 53* | 1 | 1.8 | 68*
N#Cc1nc(COc2ccccc2F)oc1N1CCCCCC1 | 10 | 14 | 0.9 | 2.2* | 34
